# Reference: ChEMBL document CHEMBL4715822, “Structure-based lead optimization to improve antiviral potency and ADMET properties of phenyl-1H-pyrrole-carboxamide entry inhibitors targeted to HIV-1 gp120” (Eur J Med Chem, 2018)
# Assays:
# [1] = tested on: Human immunodeficiency virus 1; experiment: Antiviral activity against pseudovirus HIV-1 HXB-2 harboring Env I424F mutant infected in human U87.CD4.CXCR4 cells assessed as reduction in viral infection pretreated for 30 mins before viral infection and measured after 3 days by luciferase based assay; type: functional, cell-based, M:B_HXB2R
# Method in brief: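 Pseudoviruses made in HEK293T by co-transfecting an Env-deleted backbone (pSG3Δenv or pNL4-3.Luc.R-.E-) with an HXB-2 Env plasmid carrying single or double substitutions; Env sequences confirmed by sequencing. Virus pretreated 30 min with graded compound, added to U87-CD4-CXCR4 cells (1 × 10⁴/well, plated overnight), incubated 3 days. Cells lysed, luciferase measured, IC50 calculated.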
# [2] = Metabolic stability in human liver microsomes assessed as intrinsic clearance at 3 uM incubated for 120 mins by LC-MS/MS analysis; type: ADME, Microsome; conditions: read-out: CLH
# [3] = Solubility in 5% DMSO at pH 7.4 at 500 uM incubated for 90 mins in shaker by spectrophotometry; type: physicochemical
# Method in brief: (§1)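 DMSO stock diluted to 500 μM in universal aqueous buffer pH 7.4 with 2 or 5% DMSO final; quadruplicate, 90 min shaking at room temperature in filter plate, vacuum filtered; filtrate in 20% acetonitrile read by UV absorbance at six wavelengths. Filtrate/standard ratio binned as ~500, 100–500 or <100 μM.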
# [4] = Apparent permeability across basolateral to apical side in human Caco2 cells incubated for 2 hrs by LC-MS/MS analysis; type: ADME, cell-based, Caco-2; conditions: Caco-2
# Method in brief: (§2)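 Caco-2 monolayers grown three weeks to differentiate; compound in transport buffer pH 7.4 (glucose, 10 mM HEPES, HBSS) added apical (A-B) or basal (B-A) side, with or without 100 μM verapamil; 2 h incubation, both sides sampled. Lucifer yellow 100 μM on A side checks integrity (≤2% transport). Papp = (dQ/dt)/(C0 × A); efflux ratio = Papp(B→A)/Papp(A→B).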
# [5] = Metabolic stability in human liver microsomes assessed as parent compound remaining at 3 uM incubated for 120 mins by LC-MS/MS analysis; type: ADME, Microsome; conditions: read-out: Stabilty
# [6] = Cytotoxicity against human TZM-bl cells assessed as reduction in cell viability incubated for 3 days by XTT assay; type: cell-based; conditions: TZM-bl cells, time 3 day
# [7] = Solubility in 2 % DMSO at pH 7.4 at 500 uM incubated for 90 mins in shaker by spectrophotometry; type: physicochemical; method in brief: as §1
# [8] = Induction viral infection in pseudovirus HIV1 ADA infected in dog Cf2Th-CCR5 cells incubated for overnight followed by pretreated for 30 mins and added to cells measured after 48 hrs by luciferase-based assay; type: cell-based; conditions: human immunodeficiency virus 1, cf2th-ccr5, 48.5 h
# [9] = Cytotoxicity against human PBMC cells assessed as reduction in cell viability incubated for 1 hr followed by complete medium addition and measured after 48 hrs by XTT assay; type: cell-based
# Cytochrome P450 2C19 = Cytochrome P450 2C19 (Homo sapiens, UniProt P33261); experiment: Inhibition of human liver microsome CYP2C19 using mephenytoin as substrate incubated for 20 mins by LC-MS/MS analysis; type: ADME, microsomes
# Chain of Cytochrome P450 2C19 (P33261 whole entry): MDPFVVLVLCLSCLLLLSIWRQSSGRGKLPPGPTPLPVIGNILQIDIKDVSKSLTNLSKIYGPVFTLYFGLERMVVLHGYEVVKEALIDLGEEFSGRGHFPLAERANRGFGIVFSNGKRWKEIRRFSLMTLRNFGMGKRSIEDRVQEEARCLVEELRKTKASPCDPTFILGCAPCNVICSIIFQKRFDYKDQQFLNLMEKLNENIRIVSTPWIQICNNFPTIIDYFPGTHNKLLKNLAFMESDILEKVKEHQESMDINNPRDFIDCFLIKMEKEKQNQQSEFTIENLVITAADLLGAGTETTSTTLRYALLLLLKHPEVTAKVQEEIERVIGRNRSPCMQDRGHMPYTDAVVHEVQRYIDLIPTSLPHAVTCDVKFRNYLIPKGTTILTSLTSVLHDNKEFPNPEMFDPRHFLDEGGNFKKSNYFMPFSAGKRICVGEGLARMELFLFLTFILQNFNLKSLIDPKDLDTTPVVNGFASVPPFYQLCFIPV
# [10] = Protein binding in human plasma assessed as unbound fraction at 5 uM by LC-MS/MS analysis; type: ADME, cell-free
# [11] = Cytotoxicity against human MT2 cells assessed as reduction in cell viability incubated for 4 days by XTT assay; type: cell-based; conditions: MT2 cells, time 4 day
# Cytochrome P450 2B6 = biological target: T1, Cytochrome P450 2B6 (Homo sapiens, UniProt P20813); experiment: Inhibition of human liver microsome CYP2B6 using bupropion as substrate incubated for 20 mins by LC-MS/MS analysis; type: ADME, microsomes
# T1 sequence (P20813 whole entry): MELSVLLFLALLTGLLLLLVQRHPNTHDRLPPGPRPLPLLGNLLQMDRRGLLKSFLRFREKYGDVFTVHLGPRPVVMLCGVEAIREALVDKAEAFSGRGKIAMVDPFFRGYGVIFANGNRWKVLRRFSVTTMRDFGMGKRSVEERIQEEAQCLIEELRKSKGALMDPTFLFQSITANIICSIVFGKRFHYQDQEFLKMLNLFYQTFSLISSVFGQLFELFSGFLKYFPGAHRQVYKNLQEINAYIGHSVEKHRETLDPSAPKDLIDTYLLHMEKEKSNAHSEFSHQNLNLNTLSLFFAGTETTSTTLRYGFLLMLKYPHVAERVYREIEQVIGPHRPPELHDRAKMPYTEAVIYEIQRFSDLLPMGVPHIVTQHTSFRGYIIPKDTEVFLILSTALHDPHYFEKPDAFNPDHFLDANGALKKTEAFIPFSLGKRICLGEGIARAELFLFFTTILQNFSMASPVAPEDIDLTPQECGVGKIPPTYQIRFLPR
# [12] = Apparent permeability across apical to basolateral side in human Caco2 cells incubated for 2 hrs by LC-MS/MS analysis; type: ADME, cell-based, Caco-2; conditions: Caco-2; method in brief: as §2
# Cytochrome P450 3A4 = Cytochrome P450 3A4 (Homo sapiens, UniProt P08684); experiment: Inhibition of human liver microsome CYP3A4 using midazolam as substrate incubated for 20 mins by LC-MS/MS analysis; type: ADME, microsomes
# Chain of Cytochrome P450 3A4 (P08684 whole entry): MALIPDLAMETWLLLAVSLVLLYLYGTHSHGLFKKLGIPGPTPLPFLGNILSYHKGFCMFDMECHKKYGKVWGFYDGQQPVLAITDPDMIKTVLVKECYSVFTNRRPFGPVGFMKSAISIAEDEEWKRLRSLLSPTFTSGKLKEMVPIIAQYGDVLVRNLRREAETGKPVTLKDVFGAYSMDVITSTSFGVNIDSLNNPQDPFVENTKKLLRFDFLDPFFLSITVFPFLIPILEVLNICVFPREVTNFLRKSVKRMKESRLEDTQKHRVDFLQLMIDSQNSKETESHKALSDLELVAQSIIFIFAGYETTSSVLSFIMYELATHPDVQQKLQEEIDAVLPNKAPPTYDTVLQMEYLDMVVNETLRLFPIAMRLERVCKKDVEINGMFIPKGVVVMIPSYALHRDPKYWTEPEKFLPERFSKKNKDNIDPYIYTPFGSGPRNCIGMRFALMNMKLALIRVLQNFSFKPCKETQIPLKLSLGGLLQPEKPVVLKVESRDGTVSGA
# [13] = Cytotoxicity against dog Cf2Th-CCR5 cells assessed as reduction in cell viability incubated for 48 hrs by XTT assay; type: cell-based, Canis lupus familiaris; conditions: Cf2Th-CCR5 cells
structure (smiles),measurement,setting,value
NC[C@H](NC(=O)c1ccc(-c2ccc(C(F)(F)F)c(F)c2)[nH]1)c1nc(CO)cs1,IC50,[1],0.88 µM
same,microsomal CLint at 3 µM,[2],1.8 µL/min/mg
same,"solubility kinetic at […], 500 µM",[3],100 µM
same,Papp B→A at 2 h,[4],17.7 ×10⁻⁶ cm/s
same,"remaining at 2 h, 3 µM",[5],88.5%
same,CC50 at 72 h,[6],21.9 µM
same,"solubility kinetic at […], 500 µM",[7],100 µM
same,Activity,[8],Non-Toxic
same,CC50 at 49 h,[9],38.7 µM
same,IC50,Cytochrome P450 2C19,> 25 µM
same,fraction unbound at 5 µM,[10],0.00949
same,CC50 at 96 h,[11],22.1 µM
same,IC50,Cytochrome P450 2B6,> 25 µM
same,Papp A→B at 2 h,[12],0.602 ×10⁻⁶ cm/s
same,IC50,Cytochrome P450 3A4,> 25 µM
same,CC50 at 48 h,[13],34 µM
